Source: ChEMBL document CHEMBL3588770, “Novel spirohydantoin derivative as a potent multireceptor-active antipsychotic and antidepressant agent” (Bioorg Med Chem, 2015)

Each molecule was assayed against D(2) dopamine receptor (Rattus norvegicus, UniProt P61169) (assay: Displacement of [3H]spiperone from D2 receptor in rat striatum by liquid scintillation counting analysis).
D(2) dopamine receptor, sequence (P61169 whole entry): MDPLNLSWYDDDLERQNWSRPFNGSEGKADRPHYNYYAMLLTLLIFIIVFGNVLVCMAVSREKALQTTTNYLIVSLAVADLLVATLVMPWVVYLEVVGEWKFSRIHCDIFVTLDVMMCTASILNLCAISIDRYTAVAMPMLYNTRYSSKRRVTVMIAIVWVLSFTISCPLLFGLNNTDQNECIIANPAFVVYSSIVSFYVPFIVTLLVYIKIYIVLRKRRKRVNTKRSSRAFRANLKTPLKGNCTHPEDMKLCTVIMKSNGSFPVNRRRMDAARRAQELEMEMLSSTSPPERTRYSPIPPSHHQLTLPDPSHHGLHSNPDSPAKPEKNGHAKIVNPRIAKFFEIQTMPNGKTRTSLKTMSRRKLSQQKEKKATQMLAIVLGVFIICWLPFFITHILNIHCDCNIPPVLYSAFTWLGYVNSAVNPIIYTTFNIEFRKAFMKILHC
Outline: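 Rat striatal membranes with [3H]-spiperone. Compounds were tested in triplicate at 7–8 concentrations (10⁻¹¹–10⁻⁴). Ki values were calculated.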
O=C1NC2(CCc3ccccc32)C(=O)N1CCCCN1CCN(c2cccc(Cl)c2)CC1 (stereo not given) showed a Ki of 539 nM.
In the case of O=C1NC2(CCCc3ccccc32)C(=O)N1CCCCN1CCN(c2cccc(Cl)c2)CC1 (stereo not given), the Ki is reported as 1100 nM.

Each molecule was assayed against D(1A) dopamine receptor (Homo sapiens) (UniProt P21728) (assay: Displacement of [3H]SCH23390 from human D1 receptor expressed in CHO cells at 1 uM by scintillation counting analysis).
D(1A) dopamine receptor (Homo sapiens), sequence (P21728 whole entry): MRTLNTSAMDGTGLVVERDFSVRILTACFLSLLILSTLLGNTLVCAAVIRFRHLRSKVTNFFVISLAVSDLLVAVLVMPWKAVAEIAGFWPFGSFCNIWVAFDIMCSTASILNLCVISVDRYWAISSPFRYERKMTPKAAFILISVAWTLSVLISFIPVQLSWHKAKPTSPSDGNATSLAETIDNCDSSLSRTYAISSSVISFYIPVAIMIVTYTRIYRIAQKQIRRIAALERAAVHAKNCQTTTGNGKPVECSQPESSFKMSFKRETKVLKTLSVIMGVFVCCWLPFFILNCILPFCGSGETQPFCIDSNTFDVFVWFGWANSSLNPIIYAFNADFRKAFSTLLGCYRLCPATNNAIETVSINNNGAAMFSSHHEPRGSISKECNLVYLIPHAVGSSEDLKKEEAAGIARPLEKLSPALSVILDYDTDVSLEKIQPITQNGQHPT
Assay type: cell-based
Outline: (§1)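 Extended binding screen run by a contract lab. Receptors were cloned human: 5-HT1A, 5-HT2A, 5-HT2C and H1 in HEK-293 cells; D1, α1, α2C and M3 in CHO cells; 5-HT6/7 and D2/3/4 in CHO cells. Radioligand displacement was done at a single 1.0E-06 concentration in duplicate. Results are mean % inhibition of control specific binding.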
O=C1NC2(CCc3ccccc32)C(=O)N1CCCCN1CCN(c2cccc(Cl)c2)CC1 (stereo not given) showed an inhibition of 91%.
O=C1NC2(CCCc3ccccc32)C(=O)N1CCCCN1CCN(c2cccc(Cl)c2)CC1 (stereo not given) was tested, and the inhibition was 95%.

The molecules below were run against 5-hydroxytryptamine receptor 7 (Homo sapiens) (UniProt P34969) (assay: Displacement of [3H]LSD from human 5HT7 receptor expressed in CHO cells at 1 uM by scintillation counting analysis).
Assay type: cell-based
Outline: as §1
O=C1NC2(CCc3ccccc32)C(=O)N1CCCCN1CCN(c2cccc(Cl)c2)CC1 (stereo not given) gave an inhibition of 99%.
O=C1NC2(CCCc3ccccc32)C(=O)N1CCCCN1CCN(c2cccc(Cl)c2)CC1 (stereo not given) gave an inhibition of 100%.

These molecules were tested against Muscarinic acetylcholine receptor M3 (Homo sapiens) (UniProt P20309) (assay: Displacement of [3H]-4-DAMP from human muscarinic M3 receptor expressed in CHO cells at 1 uM by scintillation counting analysis).
Muscarinic acetylcholine receptor M3 (Homo sapiens), sequence (P20309 whole entry, looked up): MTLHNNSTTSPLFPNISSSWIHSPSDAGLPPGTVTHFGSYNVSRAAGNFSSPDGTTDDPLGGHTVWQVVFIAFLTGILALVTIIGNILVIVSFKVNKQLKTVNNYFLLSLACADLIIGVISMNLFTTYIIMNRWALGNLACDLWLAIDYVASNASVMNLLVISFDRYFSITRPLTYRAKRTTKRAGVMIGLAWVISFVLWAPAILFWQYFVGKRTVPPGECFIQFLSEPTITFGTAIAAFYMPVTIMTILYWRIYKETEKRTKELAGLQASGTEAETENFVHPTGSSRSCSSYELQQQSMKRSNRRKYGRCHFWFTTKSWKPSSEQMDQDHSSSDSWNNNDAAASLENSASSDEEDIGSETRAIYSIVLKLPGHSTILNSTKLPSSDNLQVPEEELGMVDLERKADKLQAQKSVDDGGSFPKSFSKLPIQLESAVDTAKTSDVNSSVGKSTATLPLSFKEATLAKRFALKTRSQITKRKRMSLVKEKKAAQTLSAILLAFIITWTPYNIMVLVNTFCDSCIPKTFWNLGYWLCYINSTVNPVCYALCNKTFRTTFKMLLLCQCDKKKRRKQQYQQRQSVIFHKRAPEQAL
Assay type: cell-based
Outline: as §1
O=C1NC2(CCc3ccccc32)C(=O)N1CCCCN1CCN(c2cccc(Cl)c2)CC1 (stereo not given) was tested, and the inhibition was 5%.
With O=C1NC2(CCCc3ccccc32)C(=O)N1CCCCN1CCN(c2cccc(Cl)c2)CC1 (stereo not given) the inhibition was 3%.

What follows are molecules tested against T1, Alpha-2C adrenergic receptor (Homo sapiens) (UniProt P18825) (assay: Displacement of [3H]RX821002 from human alpha2C adrenergic receptor expressed in CHO cells at 1 uM by scintillation counting analysis).
T1 sequence (whole entry): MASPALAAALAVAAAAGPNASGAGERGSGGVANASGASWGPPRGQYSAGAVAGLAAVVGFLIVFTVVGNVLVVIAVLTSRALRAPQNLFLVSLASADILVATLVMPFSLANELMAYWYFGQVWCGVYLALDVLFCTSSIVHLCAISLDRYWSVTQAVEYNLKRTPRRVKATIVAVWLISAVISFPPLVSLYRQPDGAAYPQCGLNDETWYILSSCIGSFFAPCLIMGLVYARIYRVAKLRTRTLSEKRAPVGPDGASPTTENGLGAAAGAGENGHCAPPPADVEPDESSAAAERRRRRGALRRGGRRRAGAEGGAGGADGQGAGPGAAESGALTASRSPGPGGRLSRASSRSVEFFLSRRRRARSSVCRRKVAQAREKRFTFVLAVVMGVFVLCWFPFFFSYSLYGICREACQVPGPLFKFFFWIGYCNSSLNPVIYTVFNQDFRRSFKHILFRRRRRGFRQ
Assay type: cell-based
Outline: as §1
With O=C1NC2(CCc3ccccc32)C(=O)N1CCCCN1CCN(c2cccc(Cl)c2)CC1 (stereo not given) the inhibition was 97%.
O=C1NC2(CCCc3ccccc32)C(=O)N1CCCCN1CCN(c2cccc(Cl)c2)CC1 (stereo not given) showed an inhibition of 99%.

The molecules below were run against 5-hydroxytryptamine receptor 6 (Homo sapiens) (UniProt P50406) (assay: Displacement of [3H]LSD from human 5HT6 receptor expressed in CHO cells at 1 uM by scintillation counting analysis).
5-hydroxytryptamine receptor 6 (Homo sapiens), sequence (P50406 whole entry): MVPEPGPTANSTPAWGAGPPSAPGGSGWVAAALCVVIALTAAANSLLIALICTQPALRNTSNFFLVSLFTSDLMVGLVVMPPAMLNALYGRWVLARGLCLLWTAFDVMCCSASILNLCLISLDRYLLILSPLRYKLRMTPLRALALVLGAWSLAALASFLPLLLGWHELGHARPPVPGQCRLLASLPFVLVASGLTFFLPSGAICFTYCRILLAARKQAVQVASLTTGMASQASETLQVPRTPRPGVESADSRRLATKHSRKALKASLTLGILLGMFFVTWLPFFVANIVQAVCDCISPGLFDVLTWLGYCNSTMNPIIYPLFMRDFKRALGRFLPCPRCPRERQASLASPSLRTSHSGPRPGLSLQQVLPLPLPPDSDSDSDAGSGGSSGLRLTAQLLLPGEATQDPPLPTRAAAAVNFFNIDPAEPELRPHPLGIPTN
Assay type: cell-based
Outline: as §1
With O=C1NC2(CCc3ccccc32)C(=O)N1CCCCN1CCN(c2cccc(Cl)c2)CC1 (stereo not given) the inhibition was 23%.
O=C1NC2(CCCc3ccccc32)C(=O)N1CCCCN1CCN(c2cccc(Cl)c2)CC1 (stereo not given) gave an inhibition of 37%.

These molecules were tested against T2, 5-hydroxytryptamine receptor 2C (Homo sapiens) (UniProt P28335) (assay: Displacement of [3H]-mesulergine from human cloned 5HT2C receptor expressed in HEK293 cells at 1 uM by scintillation counting analysis).
T2 sequence (whole entry): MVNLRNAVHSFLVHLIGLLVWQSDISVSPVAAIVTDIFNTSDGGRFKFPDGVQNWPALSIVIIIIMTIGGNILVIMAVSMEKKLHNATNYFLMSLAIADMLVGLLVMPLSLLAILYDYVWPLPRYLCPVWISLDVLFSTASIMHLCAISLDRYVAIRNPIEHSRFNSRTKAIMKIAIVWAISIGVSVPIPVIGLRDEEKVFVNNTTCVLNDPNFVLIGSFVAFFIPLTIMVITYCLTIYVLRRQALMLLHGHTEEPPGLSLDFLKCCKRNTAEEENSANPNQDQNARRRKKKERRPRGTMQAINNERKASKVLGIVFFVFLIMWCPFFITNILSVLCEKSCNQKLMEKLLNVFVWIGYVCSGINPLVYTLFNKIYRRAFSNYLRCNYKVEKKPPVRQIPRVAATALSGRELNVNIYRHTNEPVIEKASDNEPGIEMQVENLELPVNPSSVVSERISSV
Assay type: cell-based
Outline: as §1
O=C1NC2(CCc3ccccc32)C(=O)N1CCCCN1CCN(c2cccc(Cl)c2)CC1 (stereo not given) showed an inhibition of 61%.
For O=C1NC2(CCCc3ccccc32)C(=O)N1CCCCN1CCN(c2cccc(Cl)c2)CC1 (stereo not given), the inhibition was 61%.

The molecules below were run against D(2) dopamine receptor (Homo sapiens) (UniProt P14416) (assay: Displacement of [3H]methylspiperione from human D2 receptor expressed in CHO cells at 1 uM by scintillation counting analysis).
D(2) dopamine receptor (Homo sapiens), sequence (P14416 whole entry): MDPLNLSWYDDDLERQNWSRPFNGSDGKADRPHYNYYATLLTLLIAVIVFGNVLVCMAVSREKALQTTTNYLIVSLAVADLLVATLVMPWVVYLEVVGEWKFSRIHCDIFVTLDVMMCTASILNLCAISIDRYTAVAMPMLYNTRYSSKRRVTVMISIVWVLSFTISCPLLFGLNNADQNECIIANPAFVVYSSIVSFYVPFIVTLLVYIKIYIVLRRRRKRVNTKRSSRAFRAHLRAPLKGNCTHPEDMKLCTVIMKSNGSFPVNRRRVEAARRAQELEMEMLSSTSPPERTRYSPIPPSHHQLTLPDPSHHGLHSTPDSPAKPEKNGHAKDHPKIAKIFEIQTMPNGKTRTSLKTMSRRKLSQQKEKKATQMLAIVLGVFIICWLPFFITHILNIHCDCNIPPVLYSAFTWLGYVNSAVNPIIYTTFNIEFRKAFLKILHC
Assay type: cell-based
Outline: as §1
O=C1NC2(CCc3ccccc32)C(=O)N1CCCCN1CCN(c2cccc(Cl)c2)CC1 (stereo not given) showed an inhibition of 75%.
With O=C1NC2(CCCc3ccccc32)C(=O)N1CCCCN1CCN(c2cccc(Cl)c2)CC1 (stereo not given) the inhibition was 77%.

The molecules below were run against D(3) dopamine receptor (Homo sapiens) (UniProt P35462) (assay: Displacement of [3H]methylspiperione from human D3 receptor expressed in CHO cells at 1 uM by scintillation counting analysis).
D(3) dopamine receptor (Homo sapiens), sequence (P35462 whole entry): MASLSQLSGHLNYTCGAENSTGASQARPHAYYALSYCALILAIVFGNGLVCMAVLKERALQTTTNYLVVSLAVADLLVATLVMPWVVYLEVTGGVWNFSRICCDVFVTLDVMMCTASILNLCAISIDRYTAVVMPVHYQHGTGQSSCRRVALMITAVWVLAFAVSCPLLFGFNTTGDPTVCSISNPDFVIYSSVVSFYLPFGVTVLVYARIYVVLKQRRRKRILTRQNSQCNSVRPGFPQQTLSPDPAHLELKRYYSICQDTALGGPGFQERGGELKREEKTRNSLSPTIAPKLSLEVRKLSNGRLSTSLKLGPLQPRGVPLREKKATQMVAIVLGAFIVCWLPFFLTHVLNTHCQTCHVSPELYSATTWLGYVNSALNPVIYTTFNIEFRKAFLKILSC
Assay type: cell-based
Outline: as §1
For O=C1NC2(CCc3ccccc32)C(=O)N1CCCCN1CCN(c2cccc(Cl)c2)CC1 (stereo not given), the inhibition was 97%.
Work on O=C1NC2(CCCc3ccccc32)C(=O)N1CCCCN1CCN(c2cccc(Cl)c2)CC1 (stereo not given) yielded an inhibition of 93%.

These molecules were tested against T3, D(4) dopamine receptor (Homo sapiens) (UniProt P21917) (assay: Displacement of [3H]methylspiperione from human D4 receptor expressed in CHO cells at 1 uM by scintillation counting analysis).
T3 sequence (whole entry): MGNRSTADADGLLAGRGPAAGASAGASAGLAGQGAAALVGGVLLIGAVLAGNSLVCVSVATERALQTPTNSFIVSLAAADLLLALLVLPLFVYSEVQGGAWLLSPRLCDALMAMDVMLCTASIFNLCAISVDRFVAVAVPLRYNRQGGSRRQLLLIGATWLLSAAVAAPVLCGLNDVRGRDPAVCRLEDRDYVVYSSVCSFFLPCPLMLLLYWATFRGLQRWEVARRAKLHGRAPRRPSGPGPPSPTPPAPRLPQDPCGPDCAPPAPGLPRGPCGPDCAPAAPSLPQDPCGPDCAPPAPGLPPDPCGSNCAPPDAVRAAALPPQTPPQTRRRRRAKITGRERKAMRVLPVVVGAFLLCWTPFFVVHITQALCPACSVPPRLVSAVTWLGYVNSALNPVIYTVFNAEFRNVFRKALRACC
Assay type: cell-based
Outline: as §1
O=C1NC2(CCc3ccccc32)C(=O)N1CCCCN1CCN(c2cccc(Cl)c2)CC1 (stereo not given) showed an inhibition of 90%.
Molecule O=C1NC2(CCCc3ccccc32)C(=O)N1CCCCN1CCN(c2cccc(Cl)c2)CC1 (stereo not given) has an inhibition of 93%.

The molecules below were run against 5-hydroxytryptamine receptor 2A (Homo sapiens) (UniProt P28223) (assay: Displacement of [3H]ketanserin from human cloned 5HT2A receptor expressed in HEK293 cells at 1uM by scintillation counting analysis).
5-hydroxytryptamine receptor 2A (Homo sapiens), sequence (P28223 whole entry): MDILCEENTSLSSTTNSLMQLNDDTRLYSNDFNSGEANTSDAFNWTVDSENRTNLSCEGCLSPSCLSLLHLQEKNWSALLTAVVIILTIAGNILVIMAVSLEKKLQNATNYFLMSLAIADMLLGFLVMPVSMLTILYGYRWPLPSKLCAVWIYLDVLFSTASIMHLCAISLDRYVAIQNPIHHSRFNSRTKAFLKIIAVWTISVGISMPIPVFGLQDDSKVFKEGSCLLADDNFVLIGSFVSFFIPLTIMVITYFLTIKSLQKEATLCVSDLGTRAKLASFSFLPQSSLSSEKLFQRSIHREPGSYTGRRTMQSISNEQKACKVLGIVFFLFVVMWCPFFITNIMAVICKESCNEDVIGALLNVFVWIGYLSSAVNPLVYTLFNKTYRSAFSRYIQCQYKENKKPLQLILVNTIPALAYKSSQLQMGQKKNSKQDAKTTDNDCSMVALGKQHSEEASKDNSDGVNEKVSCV
Assay type: cell-based
Outline: as §1
O=C1NC2(CCc3ccccc32)C(=O)N1CCCCN1CCN(c2cccc(Cl)c2)CC1 (stereo not given) showed an inhibition of 98%.
For O=C1NC2(CCCc3ccccc32)C(=O)N1CCCCN1CCN(c2cccc(Cl)c2)CC1 (stereo not given), the inhibition was 95%.

Each molecule was assayed against Histamine H1 receptor (Homo sapiens) (UniProt P35367) (assay: Displacement of [3H]-pyrilamine from human cloned H1 receptor expressed in HEK293 cells at 1 uM by scintillation counting analysis).
Histamine H1 receptor (Homo sapiens), sequence (P35367 whole entry): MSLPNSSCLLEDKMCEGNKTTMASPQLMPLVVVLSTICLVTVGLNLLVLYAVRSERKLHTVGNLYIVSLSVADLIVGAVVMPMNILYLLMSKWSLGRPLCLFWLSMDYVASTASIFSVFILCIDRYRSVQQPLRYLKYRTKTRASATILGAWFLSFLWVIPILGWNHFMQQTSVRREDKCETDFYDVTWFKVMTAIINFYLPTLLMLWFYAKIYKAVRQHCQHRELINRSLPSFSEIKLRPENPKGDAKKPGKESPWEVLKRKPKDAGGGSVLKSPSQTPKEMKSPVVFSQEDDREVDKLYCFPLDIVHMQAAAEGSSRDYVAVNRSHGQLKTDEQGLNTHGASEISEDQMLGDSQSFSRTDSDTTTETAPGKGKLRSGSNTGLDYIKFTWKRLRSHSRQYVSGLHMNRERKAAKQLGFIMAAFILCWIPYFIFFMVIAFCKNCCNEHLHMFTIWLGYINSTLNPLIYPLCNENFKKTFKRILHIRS
Assay type: cell-based
Outline: as §1
In the case of O=C1NC2(CCc3ccccc32)C(=O)N1CCCCN1CCN(c2cccc(Cl)c2)CC1 (stereo not given), the inhibition is reported as 101%.
Molecule O=C1NC2(CCCc3ccccc32)C(=O)N1CCCCN1CCN(c2cccc(Cl)c2)CC1 (stereo not given) has an inhibition of 102%.

The molecules below were run against 5-hydroxytryptamine receptor 7 (Rattus norvegicus, UniProt P32305) (assay: Displacement of [3H]-5-CT from 5-HT7 receptor in rat hypothalamic membrane by liquid scintillation analysis).
5-hydroxytryptamine receptor 7, sequence (P32305 whole entry): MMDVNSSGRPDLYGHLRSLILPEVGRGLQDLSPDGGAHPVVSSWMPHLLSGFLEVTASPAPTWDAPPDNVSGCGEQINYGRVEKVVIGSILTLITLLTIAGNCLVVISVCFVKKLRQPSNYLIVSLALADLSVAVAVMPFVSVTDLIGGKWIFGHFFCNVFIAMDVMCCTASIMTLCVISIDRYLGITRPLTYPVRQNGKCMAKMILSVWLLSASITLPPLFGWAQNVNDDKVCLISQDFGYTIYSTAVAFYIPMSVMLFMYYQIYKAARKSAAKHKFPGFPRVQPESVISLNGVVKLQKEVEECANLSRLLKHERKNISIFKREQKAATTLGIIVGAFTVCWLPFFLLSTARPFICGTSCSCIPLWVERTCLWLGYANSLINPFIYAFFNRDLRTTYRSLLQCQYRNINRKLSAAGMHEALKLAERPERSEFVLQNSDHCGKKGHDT
Assay type: cell membranes
Outline: (§2)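 Native rat membranes were used: hippocampus with [3H]-8-OH-DPAT (170 Ci/mmol) and 5-HT for non-specific binding; cortex with [3H]-ketanserin (88.0 Ci/mmol) and methysergide; hypothalamus with [3H]-5-CT (34.5 Ci/mmol) and 5-HT. Compounds were tested in triplicate at 7–8 concentrations (10⁻¹¹–10⁻⁴ M). Read-out was liquid scintillation counting. Ki came from nonlinear regression with Cheng-Prusoff, as the mean of at least two experiments.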
Work on O=C1NC2(CCc3ccccc32)C(=O)N1CCCCN1CCN(c2cccc(Cl)c2)CC1 (stereo not given) yielded a Ki of 27 nM.
In the case of O=C1NC2(CCCc3ccccc32)C(=O)N1CCCCN1CCN(c2cccc(Cl)c2)CC1 (stereo not given), the Ki is reported as 37 nM.

What follows are molecules tested against Adrenergic receptor alpha-1 (Homo sapiens) (UniProt P35348+P25100+P35368) (assay: Displacement of [3H]prazosin from human alpha1-adrenergic receptor expressed in CHO cells at 1 uM by scintillation counting analysis).
Assay type: cell-based
Outline: as §1
With O=C1NC2(CCc3ccccc32)C(=O)N1CCCCN1CCN(c2cccc(Cl)c2)CC1 (stereo not given) the inhibition was 96%.
Molecule O=C1NC2(CCCc3ccccc32)C(=O)N1CCCCN1CCN(c2cccc(Cl)c2)CC1 (stereo not given) has an inhibition of 94%.

What follows are molecules tested against 5-hydroxytryptamine receptor 2A (Rattus norvegicus, UniProt P14842) (assay: Displacement of [3H]ketanserin from 5-HT2A receptor in rat cortical membrane by liquid scintillation analysis).
5-hydroxytryptamine receptor 2A, sequence (P14842 whole entry): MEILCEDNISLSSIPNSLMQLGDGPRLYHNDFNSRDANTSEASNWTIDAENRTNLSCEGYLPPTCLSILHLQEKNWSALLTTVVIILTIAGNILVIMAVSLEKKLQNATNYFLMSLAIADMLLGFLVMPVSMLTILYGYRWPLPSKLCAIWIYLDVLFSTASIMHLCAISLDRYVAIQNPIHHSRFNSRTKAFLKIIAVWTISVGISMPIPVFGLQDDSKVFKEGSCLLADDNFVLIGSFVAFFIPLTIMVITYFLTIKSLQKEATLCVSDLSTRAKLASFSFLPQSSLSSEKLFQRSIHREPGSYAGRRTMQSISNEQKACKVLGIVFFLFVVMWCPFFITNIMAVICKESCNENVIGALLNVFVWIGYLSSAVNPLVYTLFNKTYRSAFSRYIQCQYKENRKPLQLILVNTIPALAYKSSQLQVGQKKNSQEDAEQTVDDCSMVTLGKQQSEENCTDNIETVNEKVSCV
Assay type: cell membranes
Outline: as §2
With O=C1NC2(CCc3ccccc32)C(=O)N1CCCCN1CCN(c2cccc(Cl)c2)CC1 (stereo not given) the Ki was 21 nM.
O=C1NC2(CCCc3ccccc32)C(=O)N1CCCCN1CCN(c2cccc(Cl)c2)CC1 (stereo not given) gave a Ki of 27 nM.
